From ChEMBL document CHEMBL2176911 (J Med Chem, 2012)
Active and inactive are the calls of the source. The rule behind the calls is not given here.

Tests used:
[1] = target: Casein kinase II (Homo sapiens) (UniProt P67870+P68400+P19784); test: Inhibition of human recombinant CK2 using RRREDEESDDEE as substrate and [gamma33P]ATP at 10 uM after 30 mins by scintillation counting; type: protein-complex assay
[2] = target: Cyclin-dependent kinase 7/ cyclin H (Homo sapiens, UniProt P50613); test: Inhibition of human recombinant CDK7/cyclin H expressed in insect cell using YSPTSPSYSPTSPSYSPTSPSKKKK as substrate and [gamma33P]ATP after 30 mins by scintillation counting
Procedure, shortened: (§1)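 Panel of purified kinases (recombinant from several species plus native enzymes), each assayed radiometrically over a range of inhibitor concentrations; IC50 in μM calculated from the dose-response curves.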

[3] = target: T1, Dual specificity tyrosine-phosphorylation-regulated kinase 1A (Rattus norvegicus, UniProt Q63470); test: Inhibition of rat recombinant C-terminal truncated GST-tagged DYRK1A expressed in Escherichia coli using GRSRSRSRSRSR as substrate and [gamma33P]ATP after 30 mins by scintillation counting
[4] = Inhibition of pig […] isolated from brain using RRKHAAIGpSAYSITA as substrate and [gamma33P]ATP after 30 mins by scintillation couting; parameters: species or system Sus scrofa; procedure, shortened: as §1
CDK9/cyclin T1 = CDK9/cyclin T1 (Homo sapiens, UniProt P50750); test: Inhibition of human recombinant CDK9/cyclin T expressed in insect cell using YSPTSPSYSPTSPSYSPTSPSKKKK as substrate and [gamma33P]ATP after 30 mins by scintillation counting; procedure, shortened: as §1
Leishmania major = test: Inhibition of Leishmania major recombinant CK1 expressed in Escherichia coli using RRKHAAIGpSAYSITA as substrate and [gamma33P]ATP at 10 uM after 30 mins by scintillation counting
[5] = target: T1, Dual specificity tyrosine-phosphorylation-regulated kinase 1A; test: Inhibition of rat DYRK1A isolated from brain using KKISGRLSPIMTEQ as substrate and [gamma33P]ATP after 30 mins by scintillation counting
[6] = target: T2, Dual specificity tyrosine-phosphorylation-regulated kinase 2 (Homo sapiens) (UniProt Q92630); test: Binding affinity to DYRK2
T2 sequence (whole entry): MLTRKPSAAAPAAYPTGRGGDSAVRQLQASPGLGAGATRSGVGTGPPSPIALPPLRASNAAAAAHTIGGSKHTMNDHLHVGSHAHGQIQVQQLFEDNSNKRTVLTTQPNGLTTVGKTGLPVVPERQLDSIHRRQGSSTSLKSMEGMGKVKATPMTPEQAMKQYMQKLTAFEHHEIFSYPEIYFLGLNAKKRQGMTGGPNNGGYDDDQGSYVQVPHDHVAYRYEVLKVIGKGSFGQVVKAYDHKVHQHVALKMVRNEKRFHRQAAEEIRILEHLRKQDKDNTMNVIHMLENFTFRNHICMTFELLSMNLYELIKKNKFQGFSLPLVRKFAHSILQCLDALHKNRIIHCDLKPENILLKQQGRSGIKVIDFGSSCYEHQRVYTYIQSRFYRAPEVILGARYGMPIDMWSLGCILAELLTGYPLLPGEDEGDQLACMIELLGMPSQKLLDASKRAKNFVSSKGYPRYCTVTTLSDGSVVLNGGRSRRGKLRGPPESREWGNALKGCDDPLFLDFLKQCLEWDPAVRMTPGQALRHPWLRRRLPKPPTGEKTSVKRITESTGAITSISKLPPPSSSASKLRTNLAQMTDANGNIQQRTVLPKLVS

[7] = target: Dual specificity protein kinase CLK4 (Mus musculus, UniProt O35493); test: Inhibition of mouse recombinant GST-tagged CLK4 expressed in Escherichia coli using GRSRSRSRSRSR as substrate and [gamma33P]ATP after 30 mins by scintillation counting
[8] = target: Dual specificity protein kinase CLK1 (Homo sapiens) (UniProt P49759); test: Binding affinity to CLK1
[9] = target: Serine/threonine-protein kinase pim-1 (Homo sapiens, UniProt P11309); test: Inhibition of human recombinant PIM1 expressed in Escherichia coli using histone H1 as substrate and [gamma33P]ATP after 30 mins by scintillation counting
[10] = target: Dual specificity protein kinase CLK4 (Homo sapiens, UniProt Q9HAZ1); test: Binding affinity to CLK4
[11] = target: Dual specificity protein kinase CLK1 (Mus musculus, UniProt P22518); test: Inhibition of mouse recombinant GST-tagged CLK1 expressed in Escherichia coli using GRSRSRSRSRSR as substrate and [gamma33P]ATP after 30 mins by scintillation counting; procedure, shortened: as §1
[12] = target: Cyclin-dependent kinase 2/cyclin A (Homo sapiens, UniProt P24941); test: Inhibition of CDK2/cyclin A using [gamma33P]ATP after 30 mins by scintillation counting; type: protein-complex assay; procedure, shortened: as §1
[13] = target: Dual specificity tyrosine-phosphorylation-regulated kinase 3 (Homo sapiens, UniProt O43781); test: Inhibition of human recombinant GST-tagged DYRK3 expressed in Escherichia coli using GRSRSRSRSRSR as substrate and [gamma33P]ATP after 30 mins by scintillation counting
[14] = target: Glycogen synthase kinase-3 (Sus scrofa, UniProt B2LUN4+I6LNT8); test: Inhibition of pig GSK3alpha/beta isolated from brain using YRRAAVPPSPSLSRHSSPHQ-phosphoS-EDEEE as substrate and [gamma33P]ATP after 30 mins by scintillation counting; procedure, shortened: as §1
[15] = target: Mitogen-activated protein kinase 1 (Rattus norvegicus, UniProt P63086); test: Inhibition of rat recombinant ERK2 using Ets1 as substrate and [gamma33P]ATP as substrate after 30 mins by scintillation counting; procedure, shortened: as §1
[16] = target: Dual specificity tyrosine-phosphorylation-regulated kinase 2 (Homo sapiens, UniProt Q92630); test: Inhibition of human recombinant GST-tagged DYRK2 expressed in Escherichia coli using GRSRSRSRSRSR as substrate and [gamma33P]ATP after 30 mins by scintillation counting
[17] = target: Dual specificity protein kinase CLK2 (Mus musculus, UniProt O35491); test: Inhibition of mouse recombinant GST-tagged CLK2 expressed in Escherichia coli using GRSRSRSRSRSR as substrate and [gamma33P]ATP after 30 mins by scintillation counting; procedure, shortened: as §1
[18] = Inhibition of starfish CDK1/cyclin B using histone H1 as substrate and [gamma33P]ATP after 30 mins by scintillation counting; parameters: species or system Asteroidea; procedure, shortened: as §1
[19] = target: Glycogen synthase kinase-3 beta (Homo sapiens, UniProt P49841); test: Inhibition of human recombinant GSK3beta expressed in insect cells using YRRAAVPPSPSLSRHSSPHQ-phosphoS-EDEEE as substrate and [gamma33P]ATP after 30 mins by scintillation counting
[20] = target: Dual specificity protein kinase CLK3 (Mus musculus, UniProt O35492); test: Inhibition of mouse recombinant GST-tagged CLK3 expressed in Escherichia coli using GRSRSRSRSRSR as substrate and [gamma33P]ATP after 30 mins by scintillation counting; procedure, shortened: as §1
[21] = target: T3, Dual specificity tyrosine-phosphorylation-regulated kinase 4 (Homo sapiens, UniProt Q9NR20); test: Inhibition of human recombinant GST-tagged DYRK4 expressed in Escherichia coli using GRSRSRSRSRSR as substrate and [gamma33P]ATP after 30 mins by scintillation counting
T3 sequence (Q9NR20 whole entry): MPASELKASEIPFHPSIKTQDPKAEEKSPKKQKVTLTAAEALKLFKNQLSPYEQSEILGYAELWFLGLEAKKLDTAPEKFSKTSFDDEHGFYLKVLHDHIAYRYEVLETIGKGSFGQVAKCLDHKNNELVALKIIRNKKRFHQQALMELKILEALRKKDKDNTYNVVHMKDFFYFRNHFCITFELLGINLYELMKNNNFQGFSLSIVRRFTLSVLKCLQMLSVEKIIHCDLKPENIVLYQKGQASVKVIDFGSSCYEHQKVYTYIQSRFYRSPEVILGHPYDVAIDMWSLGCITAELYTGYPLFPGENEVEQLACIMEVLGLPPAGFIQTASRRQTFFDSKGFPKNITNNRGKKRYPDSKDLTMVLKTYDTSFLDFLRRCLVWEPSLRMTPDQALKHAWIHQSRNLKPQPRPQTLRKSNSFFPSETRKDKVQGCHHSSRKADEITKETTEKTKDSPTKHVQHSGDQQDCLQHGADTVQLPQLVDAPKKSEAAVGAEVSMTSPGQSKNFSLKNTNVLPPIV

[22] = target: Glycogen synthase kinase-3 alpha (Homo sapiens, UniProt P49840); test: Inhibition of human recombinant GSK3alpha expressed in insect cells using YRRAAVPPSPSLSRHSSPHQ-phosphoS-EDEEE as substrate and [gamma33P]ATP after 30 mins by scintillation counting
[23] = target: Dual specificity protein kinase CLK3 (Homo sapiens, UniProt P49761); test: Binding affinity to CLK3
Plasmodium falciparum = test: Inhibition of Plasmodium falciparum recombinant GSK3 expressed in Escherichia coli using YRRAAVPPSPSLSRHSSPHQ-phosphoS-EDEEE as substrate and [gamma33P]ATP at 10 uM after 30 mins by scintillation counting
[24] = target: Dual specificity protein kinase CLK3 (Mus musculus) (UniProt O35492); test: Inhibition of mouse recombinant GST-tagged CLK3 expressed in Escherichia coli using GRSRSRSRSRSR as substrate and [gamma33P]ATP at 10 uM after 30 mins by scintillation counting
Procedure, shortened: (§2)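 Radiometric kinase assay with the RS peptide as substrate and 15 μM [γ-33P]ATP.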

[25] = target: Dual specificity protein kinase CLK1 (Mus musculus) (UniProt P22518); test: Inhibition of mouse recombinant GST-tagged CLK1 expressed in Escherichia coli using GRSRSRSRSRSR as substrate and [gamma33P]ATP at 10 uM after 30 mins by scintillation counting; procedure, shortened: as §2
[26] = target: Dual specificity tyrosine-phosphorylation-regulated kinase 1A (Homo sapiens) (UniProt Q13627); test: Inhibition of human recombinant GST-tagged DYRK1A expressed in Escherichia coli using GRSRSRSRSRSR as substrate and [gamma33P]ATP at 15 uM after 30 mins by scintillation counting
[27] = target: T2, Dual specificity tyrosine-phosphorylation-regulated kinase 2 (Homo sapiens); test: Inhibition of human recombinant GST-tagged DYRK2 expressed in Escherichia coli using GRSRSRSRSRSR as substrate and [gamma33P]ATP at 10 uM after 30 mins by scintillation counting
HT-22 = test: Neuroprotective activity against glutamate-induced toxicity in mouse HT22 cells after 24 hrs by MTS assay; type: functional, cell-based

Sequence of Dual specificity protein kinase CLK1 (Mus musculus) (P22518 whole entry, looked up): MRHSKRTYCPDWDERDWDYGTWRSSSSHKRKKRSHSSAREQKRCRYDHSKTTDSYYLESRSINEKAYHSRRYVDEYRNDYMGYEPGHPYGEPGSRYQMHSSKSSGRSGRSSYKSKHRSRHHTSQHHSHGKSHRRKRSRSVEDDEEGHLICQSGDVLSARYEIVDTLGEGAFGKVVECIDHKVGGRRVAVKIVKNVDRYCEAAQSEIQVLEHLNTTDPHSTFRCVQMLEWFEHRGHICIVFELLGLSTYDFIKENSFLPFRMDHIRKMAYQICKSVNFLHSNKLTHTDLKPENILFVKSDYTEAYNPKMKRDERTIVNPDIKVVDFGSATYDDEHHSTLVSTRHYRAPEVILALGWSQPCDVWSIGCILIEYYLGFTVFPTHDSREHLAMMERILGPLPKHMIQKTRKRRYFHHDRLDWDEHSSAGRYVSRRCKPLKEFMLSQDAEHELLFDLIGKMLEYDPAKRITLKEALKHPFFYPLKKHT
Sequence of Dual specificity protein kinase CLK3 (Mus musculus) (O35492 whole entry): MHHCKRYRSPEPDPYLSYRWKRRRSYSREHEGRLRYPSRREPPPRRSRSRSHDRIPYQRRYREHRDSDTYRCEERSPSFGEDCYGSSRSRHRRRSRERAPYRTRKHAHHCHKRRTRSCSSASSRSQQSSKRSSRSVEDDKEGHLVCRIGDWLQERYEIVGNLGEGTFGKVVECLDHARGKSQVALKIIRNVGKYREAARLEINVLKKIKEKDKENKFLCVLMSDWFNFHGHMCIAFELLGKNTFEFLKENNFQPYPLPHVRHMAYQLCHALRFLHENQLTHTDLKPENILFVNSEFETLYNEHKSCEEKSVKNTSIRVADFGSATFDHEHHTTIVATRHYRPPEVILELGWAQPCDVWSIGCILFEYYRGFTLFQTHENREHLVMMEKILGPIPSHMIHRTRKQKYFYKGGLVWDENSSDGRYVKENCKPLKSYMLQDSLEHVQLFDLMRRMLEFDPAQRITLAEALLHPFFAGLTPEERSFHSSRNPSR
Sequence of Dual specificity protein kinase CLK1 (P22518 whole entry): as the sequence (P22518 whole entry, looked up) above
Sequence of Serine/threonine-protein kinase pim-1 (P11309 whole entry): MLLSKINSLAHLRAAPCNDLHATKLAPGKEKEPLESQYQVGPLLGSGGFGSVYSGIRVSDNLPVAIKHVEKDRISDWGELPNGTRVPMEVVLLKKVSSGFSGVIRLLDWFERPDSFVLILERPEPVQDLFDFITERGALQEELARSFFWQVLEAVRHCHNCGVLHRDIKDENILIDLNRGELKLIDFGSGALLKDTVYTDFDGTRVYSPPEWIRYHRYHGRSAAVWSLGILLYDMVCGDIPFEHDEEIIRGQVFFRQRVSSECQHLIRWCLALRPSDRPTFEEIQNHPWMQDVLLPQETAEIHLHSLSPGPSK
Sequence of Glycogen synthase kinase-3 beta (P49841 whole entry): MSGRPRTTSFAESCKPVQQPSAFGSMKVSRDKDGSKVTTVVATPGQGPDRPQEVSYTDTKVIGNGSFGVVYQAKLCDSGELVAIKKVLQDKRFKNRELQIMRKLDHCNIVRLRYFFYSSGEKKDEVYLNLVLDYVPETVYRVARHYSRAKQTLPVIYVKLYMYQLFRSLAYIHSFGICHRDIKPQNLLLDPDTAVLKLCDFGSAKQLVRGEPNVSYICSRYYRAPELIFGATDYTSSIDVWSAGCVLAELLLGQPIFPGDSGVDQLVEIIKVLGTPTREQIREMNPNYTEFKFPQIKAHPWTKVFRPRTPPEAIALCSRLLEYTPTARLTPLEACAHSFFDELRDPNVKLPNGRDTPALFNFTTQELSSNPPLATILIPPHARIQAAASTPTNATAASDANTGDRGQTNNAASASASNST
Sequence of Dual specificity protein kinase CLK3 (Mus musculus, UniProt O35492) (O35492 whole entry): as the sequence (O35492 whole entry) above
Sequence of Glycogen synthase kinase-3 alpha (P49840 whole entry): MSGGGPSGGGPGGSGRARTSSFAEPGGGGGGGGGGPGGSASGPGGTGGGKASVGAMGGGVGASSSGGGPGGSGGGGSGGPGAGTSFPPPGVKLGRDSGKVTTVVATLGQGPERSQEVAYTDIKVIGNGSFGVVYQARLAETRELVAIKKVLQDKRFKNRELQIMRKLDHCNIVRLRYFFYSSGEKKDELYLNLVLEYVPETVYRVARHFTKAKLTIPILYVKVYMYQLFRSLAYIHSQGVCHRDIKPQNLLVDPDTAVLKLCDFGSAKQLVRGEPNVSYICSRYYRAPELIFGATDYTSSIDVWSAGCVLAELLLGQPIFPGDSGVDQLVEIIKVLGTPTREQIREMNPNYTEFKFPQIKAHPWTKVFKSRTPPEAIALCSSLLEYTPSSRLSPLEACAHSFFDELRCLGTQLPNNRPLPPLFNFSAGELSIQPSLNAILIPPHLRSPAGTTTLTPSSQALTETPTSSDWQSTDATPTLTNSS
Sequence of Mitogen-activated protein kinase 1 (P63086 whole entry): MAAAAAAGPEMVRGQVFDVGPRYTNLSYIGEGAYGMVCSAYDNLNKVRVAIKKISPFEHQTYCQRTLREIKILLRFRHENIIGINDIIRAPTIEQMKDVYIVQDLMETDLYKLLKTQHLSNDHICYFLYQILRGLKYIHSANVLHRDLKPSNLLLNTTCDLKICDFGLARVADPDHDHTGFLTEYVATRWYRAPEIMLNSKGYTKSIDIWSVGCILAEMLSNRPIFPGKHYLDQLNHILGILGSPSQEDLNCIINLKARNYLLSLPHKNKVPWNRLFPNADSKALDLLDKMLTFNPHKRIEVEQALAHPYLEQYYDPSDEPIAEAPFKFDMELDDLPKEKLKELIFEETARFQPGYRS
Sequence of Dual specificity tyrosine-phosphorylation-regulated kinase 3 (O43781 whole entry): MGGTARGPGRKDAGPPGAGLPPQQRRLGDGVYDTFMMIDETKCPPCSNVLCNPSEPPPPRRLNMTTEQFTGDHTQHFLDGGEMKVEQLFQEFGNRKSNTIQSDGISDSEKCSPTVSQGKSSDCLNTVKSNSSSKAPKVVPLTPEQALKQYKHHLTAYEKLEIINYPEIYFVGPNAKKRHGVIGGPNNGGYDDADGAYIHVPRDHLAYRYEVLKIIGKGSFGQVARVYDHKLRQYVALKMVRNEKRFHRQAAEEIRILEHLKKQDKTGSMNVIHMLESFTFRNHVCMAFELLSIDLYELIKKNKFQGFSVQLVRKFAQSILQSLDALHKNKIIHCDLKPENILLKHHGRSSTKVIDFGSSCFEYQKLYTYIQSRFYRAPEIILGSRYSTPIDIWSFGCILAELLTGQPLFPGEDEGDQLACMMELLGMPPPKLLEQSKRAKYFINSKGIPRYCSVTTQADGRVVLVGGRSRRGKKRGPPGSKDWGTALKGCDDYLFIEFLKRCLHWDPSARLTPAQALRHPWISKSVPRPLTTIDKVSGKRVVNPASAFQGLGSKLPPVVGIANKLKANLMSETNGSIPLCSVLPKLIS
Sequence of Dual specificity protein kinase CLK4 (Mus musculus, UniProt O35493) (O35493 whole entry): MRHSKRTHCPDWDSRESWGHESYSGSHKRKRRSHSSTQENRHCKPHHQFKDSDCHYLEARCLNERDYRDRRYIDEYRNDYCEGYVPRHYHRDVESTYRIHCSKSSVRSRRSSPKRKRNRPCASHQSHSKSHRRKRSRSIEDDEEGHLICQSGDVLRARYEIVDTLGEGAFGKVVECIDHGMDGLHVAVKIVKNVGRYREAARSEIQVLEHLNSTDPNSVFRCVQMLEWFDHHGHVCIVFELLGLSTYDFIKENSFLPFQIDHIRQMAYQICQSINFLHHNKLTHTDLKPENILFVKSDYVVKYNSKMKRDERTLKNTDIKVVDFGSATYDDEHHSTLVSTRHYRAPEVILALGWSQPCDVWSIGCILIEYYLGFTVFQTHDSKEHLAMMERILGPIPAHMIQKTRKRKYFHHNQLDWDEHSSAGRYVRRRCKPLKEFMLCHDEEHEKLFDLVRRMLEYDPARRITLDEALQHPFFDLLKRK

CN1C(=O)/C(=C/c2ccc3c(c2)OCO3)N=C1N [LEUCETTAMINE B]
inhibition [1]: inactive | IC50 [2]: > 10000 nM | IC50 [3]: 920 nM | IC50 [4]: > 10000 nM | IC50 (CDK9/cyclin T1): > 10000 nM | inhibition (Leishmania major): inactive | IC50 [5]: 900 nM | Activity [6]: Active | IC50 [7]: 150 nM | Activity [8]: Active | IC50 [9]: > 10000 nM | Activity [10]: Active | IC50 [11]: 66 nM | IC50 [12]: > 10000 nM | IC50 [13]: 1400 nM | IC50 [14]: 2900 nM | IC50 [15]: > 10000 nM | IC50 [16]: 2000 nM | IC50 [17]: 2100 nM | IC50 [18]: > 10000 nM | IC50 [19]: > 10000 nM | IC50 [20]: 1800 nM | IC50 [21]: > 10000 nM | IC50 [22]: 7700 nM | Activity [23]: Active | inhibition (Plasmodium falciparum): inactive

CCN(C)C(=O)Oc1cccc([C@H](C)N(C)C)c1
inhibition [24]: inactive | inhibition [25]: inactive | inhibition [26]: inactive | inhibition [27]: inactive

Nc1ccc(C(=O)Nc2cccc(-c3nc(N4CCOCC4)c4oc5ncccc5c4n3)c2)cn1
Activity (HT-22): inactive

COc1ccc2c3c1O[C@H]1C[C@@H](O)C=C[C@@]31CCN(C)C2
inhibition [24]: inactive | inhibition [25]: inactive | inhibition [26]: inactive | inhibition [27]: inactive

Nc1c2c(nc3ccccc13)CCCC2
inhibition [24]: inactive | inhibition [25]: inactive | inhibition [26]: inactive | inhibition [27]: inactive

O=C(O)c1ccc2c(c1)nc(Nc1cccc(Cl)c1)c1ccncc12
Activity (HT-22): inactive
